Data as given in ChEMBL document CHEMBL2176955, “Discovery of the macrocycle 11-(2-pyrrolidin-1-yl-ethoxy)-14,19-dioxa-5,7,26-triaza-tetracyclo[19.3.1.1(2,6).1(8,12)]heptacosa-1(25),2(26),3,5,8,10,12(27),16,21,23-decaene (SB1518), a potent Janus kinase 2/fms-like tyrosine kinase-3 (JAK2/FLT3) inhibitor for the treatment of myelofibrosis and …” (J Med Chem, 2011).
pIC50: −log10 of the molar value. Converted amounts (≈) assume the structure as drawn.

Experiments:
[1] = target: Non-receptor tyrosine-protein kinase TYK2 (Homo sapiens, UniProt P29597); experiment: Inhibition of recombinant TYK2
Chain of Non-receptor tyrosine-protein kinase TYK2 (P29597 whole entry): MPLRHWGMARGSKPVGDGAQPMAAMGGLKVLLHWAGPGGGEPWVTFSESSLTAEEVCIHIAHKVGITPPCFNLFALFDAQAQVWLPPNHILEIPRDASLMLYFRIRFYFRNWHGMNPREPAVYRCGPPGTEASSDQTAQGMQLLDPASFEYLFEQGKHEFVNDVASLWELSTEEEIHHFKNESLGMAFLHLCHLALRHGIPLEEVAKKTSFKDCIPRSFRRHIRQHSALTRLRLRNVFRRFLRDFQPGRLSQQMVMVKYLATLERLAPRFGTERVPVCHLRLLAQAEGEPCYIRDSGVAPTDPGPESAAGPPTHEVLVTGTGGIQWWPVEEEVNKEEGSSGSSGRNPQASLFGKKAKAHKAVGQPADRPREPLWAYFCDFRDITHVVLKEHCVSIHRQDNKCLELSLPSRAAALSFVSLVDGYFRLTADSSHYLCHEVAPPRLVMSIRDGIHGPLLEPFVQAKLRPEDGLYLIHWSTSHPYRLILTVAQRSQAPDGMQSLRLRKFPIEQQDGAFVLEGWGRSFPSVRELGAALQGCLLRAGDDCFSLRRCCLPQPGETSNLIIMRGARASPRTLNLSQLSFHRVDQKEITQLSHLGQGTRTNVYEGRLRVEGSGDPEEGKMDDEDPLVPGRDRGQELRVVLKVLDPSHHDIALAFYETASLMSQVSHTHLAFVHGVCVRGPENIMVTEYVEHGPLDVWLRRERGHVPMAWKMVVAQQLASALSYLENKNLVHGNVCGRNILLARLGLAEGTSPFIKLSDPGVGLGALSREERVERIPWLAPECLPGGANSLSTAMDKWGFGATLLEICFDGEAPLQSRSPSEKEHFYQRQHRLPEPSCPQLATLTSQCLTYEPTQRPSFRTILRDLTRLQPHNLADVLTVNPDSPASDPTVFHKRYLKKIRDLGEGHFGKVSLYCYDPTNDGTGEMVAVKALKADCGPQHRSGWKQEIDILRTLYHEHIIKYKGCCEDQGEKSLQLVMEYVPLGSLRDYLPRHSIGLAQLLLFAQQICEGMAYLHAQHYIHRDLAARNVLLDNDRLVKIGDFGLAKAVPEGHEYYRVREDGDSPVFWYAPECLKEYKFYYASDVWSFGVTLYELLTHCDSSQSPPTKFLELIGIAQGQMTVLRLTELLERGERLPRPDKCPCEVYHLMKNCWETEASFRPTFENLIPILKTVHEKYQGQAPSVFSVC

[2] = target: T1, Tyrosine-protein kinase JAK3 (Homo sapiens, UniProt P52333); experiment: Inhibition of recombinant JAK3 using Poly (Glu,Ala,Tyr) as substrate after 2 hrs by luminescence assay
T1 sequence (P52333 whole entry): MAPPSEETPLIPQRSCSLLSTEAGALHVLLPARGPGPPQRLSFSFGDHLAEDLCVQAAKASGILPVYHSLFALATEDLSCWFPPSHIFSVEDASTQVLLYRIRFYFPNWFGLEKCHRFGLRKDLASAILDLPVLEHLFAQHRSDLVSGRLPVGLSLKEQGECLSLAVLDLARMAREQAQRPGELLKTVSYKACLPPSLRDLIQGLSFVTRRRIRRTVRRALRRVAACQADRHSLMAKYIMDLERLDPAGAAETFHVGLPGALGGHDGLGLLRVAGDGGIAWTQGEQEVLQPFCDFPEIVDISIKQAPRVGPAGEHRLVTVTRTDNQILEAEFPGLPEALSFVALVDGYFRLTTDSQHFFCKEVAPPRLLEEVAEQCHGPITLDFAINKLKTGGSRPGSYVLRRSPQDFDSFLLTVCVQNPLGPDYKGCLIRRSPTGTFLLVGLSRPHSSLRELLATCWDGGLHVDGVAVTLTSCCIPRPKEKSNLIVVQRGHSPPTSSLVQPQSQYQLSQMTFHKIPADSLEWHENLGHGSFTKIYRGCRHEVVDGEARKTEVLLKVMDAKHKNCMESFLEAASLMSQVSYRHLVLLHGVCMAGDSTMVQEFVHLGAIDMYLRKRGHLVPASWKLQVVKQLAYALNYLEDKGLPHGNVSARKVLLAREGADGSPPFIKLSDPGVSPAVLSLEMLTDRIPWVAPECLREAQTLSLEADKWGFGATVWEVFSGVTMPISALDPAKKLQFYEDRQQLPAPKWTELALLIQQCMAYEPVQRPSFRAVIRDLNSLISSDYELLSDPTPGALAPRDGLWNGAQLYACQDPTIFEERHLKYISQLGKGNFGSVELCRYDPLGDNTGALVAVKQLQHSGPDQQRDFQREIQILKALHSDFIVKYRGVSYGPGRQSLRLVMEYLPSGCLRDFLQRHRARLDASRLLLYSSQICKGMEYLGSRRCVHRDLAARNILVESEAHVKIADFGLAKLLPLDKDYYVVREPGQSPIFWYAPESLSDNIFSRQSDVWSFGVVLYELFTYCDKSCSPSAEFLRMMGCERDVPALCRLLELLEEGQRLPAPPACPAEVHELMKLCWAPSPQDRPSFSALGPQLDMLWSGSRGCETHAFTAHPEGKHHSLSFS

[3] = target: Tyrosine-protein kinase JAK1 (Homo sapiens, UniProt P23458); experiment: Inhibition of recombinant JAK1 using Poly (Glu,Ala,Tyr) as substrate after 2 hrs by luminescence assay
Chain of Tyrosine-protein kinase JAK1 (P23458 whole entry): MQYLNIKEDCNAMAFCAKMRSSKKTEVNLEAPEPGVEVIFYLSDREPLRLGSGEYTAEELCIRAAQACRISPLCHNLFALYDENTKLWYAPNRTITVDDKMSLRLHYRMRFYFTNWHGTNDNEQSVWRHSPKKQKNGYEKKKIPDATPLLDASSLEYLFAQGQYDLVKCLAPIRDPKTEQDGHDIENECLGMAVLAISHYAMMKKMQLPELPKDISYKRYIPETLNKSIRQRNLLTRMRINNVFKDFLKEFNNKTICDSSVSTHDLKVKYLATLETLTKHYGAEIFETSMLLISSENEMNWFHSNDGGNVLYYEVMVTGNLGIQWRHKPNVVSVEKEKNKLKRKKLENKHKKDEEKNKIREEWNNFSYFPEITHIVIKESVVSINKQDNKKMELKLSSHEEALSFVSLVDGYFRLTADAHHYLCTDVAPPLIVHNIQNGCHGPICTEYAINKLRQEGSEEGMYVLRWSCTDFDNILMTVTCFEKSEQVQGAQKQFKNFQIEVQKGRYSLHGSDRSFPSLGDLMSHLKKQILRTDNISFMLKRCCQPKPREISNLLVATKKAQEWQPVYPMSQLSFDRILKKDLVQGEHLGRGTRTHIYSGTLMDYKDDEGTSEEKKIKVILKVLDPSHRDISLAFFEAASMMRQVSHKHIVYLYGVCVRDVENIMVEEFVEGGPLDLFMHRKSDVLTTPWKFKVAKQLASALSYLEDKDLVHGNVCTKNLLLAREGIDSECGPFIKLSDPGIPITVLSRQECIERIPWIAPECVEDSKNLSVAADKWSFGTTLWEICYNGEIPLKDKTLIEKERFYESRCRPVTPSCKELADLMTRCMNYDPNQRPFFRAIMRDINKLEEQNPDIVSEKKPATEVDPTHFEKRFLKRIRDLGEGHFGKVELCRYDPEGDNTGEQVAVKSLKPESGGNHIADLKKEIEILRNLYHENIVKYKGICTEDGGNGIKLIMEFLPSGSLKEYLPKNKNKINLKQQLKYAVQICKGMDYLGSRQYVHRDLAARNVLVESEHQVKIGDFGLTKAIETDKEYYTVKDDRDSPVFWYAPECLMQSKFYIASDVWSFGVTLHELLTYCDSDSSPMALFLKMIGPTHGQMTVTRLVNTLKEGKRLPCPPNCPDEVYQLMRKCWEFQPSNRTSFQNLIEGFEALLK
Procedure, shortened: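 Luciferase-coupled ATP-depletion luminescence assay in 50 mM Hepes pH 7.5 with MgCl₂, MnCl₂, BGP, DTT and orthovanadate, 2 h at room temperature. Conditions per target: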

[4] = target: Tyrosine-protein kinase JAK2 (Homo sapiens, UniProt O60674); experiment: Inhibition of recombinant JAK2 using Poly (Glu,Ala,Tyr) as substrate after 2 hrs by luminescence assay
Chain of Tyrosine-protein kinase JAK2 (O60674 whole entry): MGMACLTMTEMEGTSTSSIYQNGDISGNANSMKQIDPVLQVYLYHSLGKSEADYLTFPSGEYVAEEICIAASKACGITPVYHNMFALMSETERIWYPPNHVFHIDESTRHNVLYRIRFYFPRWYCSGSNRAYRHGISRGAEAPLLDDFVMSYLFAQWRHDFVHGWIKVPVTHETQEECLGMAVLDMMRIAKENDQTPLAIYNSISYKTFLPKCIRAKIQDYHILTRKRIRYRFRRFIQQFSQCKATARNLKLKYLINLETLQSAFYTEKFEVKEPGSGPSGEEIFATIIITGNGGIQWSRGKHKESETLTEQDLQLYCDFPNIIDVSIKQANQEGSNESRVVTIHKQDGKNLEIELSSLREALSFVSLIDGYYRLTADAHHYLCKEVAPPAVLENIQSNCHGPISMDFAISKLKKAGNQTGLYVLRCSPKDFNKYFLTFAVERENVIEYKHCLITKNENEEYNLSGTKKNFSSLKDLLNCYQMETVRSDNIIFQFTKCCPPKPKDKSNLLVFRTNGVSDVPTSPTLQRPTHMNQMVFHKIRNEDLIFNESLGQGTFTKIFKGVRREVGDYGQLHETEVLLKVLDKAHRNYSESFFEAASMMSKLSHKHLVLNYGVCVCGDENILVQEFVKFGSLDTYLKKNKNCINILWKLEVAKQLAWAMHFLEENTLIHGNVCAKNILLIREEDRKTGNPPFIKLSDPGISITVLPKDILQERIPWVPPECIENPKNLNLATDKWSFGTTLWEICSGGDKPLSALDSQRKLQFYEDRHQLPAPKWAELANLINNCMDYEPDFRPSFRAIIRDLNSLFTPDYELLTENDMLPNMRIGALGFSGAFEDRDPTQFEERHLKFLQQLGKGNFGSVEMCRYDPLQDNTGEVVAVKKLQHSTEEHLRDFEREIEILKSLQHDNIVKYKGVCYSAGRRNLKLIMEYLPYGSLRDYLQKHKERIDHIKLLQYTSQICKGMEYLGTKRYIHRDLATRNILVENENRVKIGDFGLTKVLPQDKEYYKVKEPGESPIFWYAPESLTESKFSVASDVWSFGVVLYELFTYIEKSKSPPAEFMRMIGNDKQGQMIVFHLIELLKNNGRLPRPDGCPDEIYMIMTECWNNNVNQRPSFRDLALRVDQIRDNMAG

[5] = target: Cyclin-dependent kinase 2/cyclin A (Homo sapiens, UniProt P24941); experiment: Inhibition of recombinant CDK2/Cyclin A using RbinG as substrate after 2 hrs by luminescence assay; format: protein-complex assay
[6] = target: T2, Receptor-type tyrosine-protein kinase FLT3 (Homo sapiens, UniProt P36888); experiment: Inhibition of recombinant FLT3 using Poly (Glu,Tyr) as substrate after 2 hrs by luminescence assay
T2 sequence (P36888 whole entry): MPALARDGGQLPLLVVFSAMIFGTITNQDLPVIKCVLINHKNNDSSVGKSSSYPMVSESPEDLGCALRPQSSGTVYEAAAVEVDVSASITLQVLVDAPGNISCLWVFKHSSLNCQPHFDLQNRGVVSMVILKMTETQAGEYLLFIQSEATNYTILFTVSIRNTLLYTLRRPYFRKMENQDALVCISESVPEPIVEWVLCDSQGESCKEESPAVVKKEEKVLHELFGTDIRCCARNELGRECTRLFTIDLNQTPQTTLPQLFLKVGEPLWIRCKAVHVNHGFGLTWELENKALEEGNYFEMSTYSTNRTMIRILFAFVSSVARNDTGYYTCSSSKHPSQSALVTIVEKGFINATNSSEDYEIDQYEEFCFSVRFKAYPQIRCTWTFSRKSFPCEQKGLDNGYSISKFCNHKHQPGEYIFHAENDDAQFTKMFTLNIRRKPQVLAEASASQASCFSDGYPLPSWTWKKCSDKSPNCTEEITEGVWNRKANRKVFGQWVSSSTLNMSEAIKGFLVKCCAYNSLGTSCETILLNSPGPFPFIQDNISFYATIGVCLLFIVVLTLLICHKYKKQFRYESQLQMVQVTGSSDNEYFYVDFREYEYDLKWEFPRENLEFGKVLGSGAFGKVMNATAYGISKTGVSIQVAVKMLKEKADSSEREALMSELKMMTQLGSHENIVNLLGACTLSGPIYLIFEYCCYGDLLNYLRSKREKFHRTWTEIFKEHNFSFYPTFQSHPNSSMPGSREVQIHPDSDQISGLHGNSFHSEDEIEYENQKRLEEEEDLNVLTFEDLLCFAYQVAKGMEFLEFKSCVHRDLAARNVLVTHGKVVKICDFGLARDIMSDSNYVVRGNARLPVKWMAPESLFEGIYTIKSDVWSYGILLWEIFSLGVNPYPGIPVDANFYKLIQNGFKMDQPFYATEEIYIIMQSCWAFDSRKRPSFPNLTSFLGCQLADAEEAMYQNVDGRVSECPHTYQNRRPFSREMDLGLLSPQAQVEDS

physchem = details: phosphate buffer saline, pH 7

pIC50 [1] | pIC50 [2] | pIC50 [3] | pIC50 [4] | pIC50 [5] | pIC50 [6] | solubility (physchem) | Compound
7.10 | 6.08 | 5.68 | 7.32 | 6.24 | 7.66 | 145 µg/mL | C1=CCOCc2cccc(c2)-c2ccnc(n2)Nc2cc(cc(OCCN3CCCC3)c2)COC1 (mixture of isomers)
7.09 | 5.48 | 5.62 | 7.02 | 5.57 | 7.72 | 40 µg/mL | C1=CCOCc2cccc(c2)-c2ccnc(n2)Nc2cc(cc(OCCN3CCOCC3)c2)COC1 (mixture of isomers)
 |  |  | 7.46 | 6.62 | 7.28 | 25 µg/mL | Nc1cc2cc(c1)Nc1nccc(n1)-c1cccc(c1)COCC=CCOC2 (mixture of isomers)
7.74 | 6.41 | 5.72 | 7.36 | 6.40 | 7.11 |  | CCN(CC)CCC(=O)Nc1cc2cc(c1)Nc1nccc(n1)-c1cccc(c1)COCC=CCOC2 (mixture of isomers)

The next lines start with the molecule.

Compound | pIC50 [1] | pIC50 [2] | pIC50 [3] | pIC50 [4] | pIC50 [5] | pIC50 [6] | solubility (physchem)
COc1ccc2cc1-c1ccnc(n1)Nc1ccc(OCCN3CCCC3)c(c1)COCC=CCOC2 | 6.21 | 5.14 | 5.31 | 6.48 | < 5.00 | 7.92 | 
C1=CCCOc2cccc(c2)-c2ccnc(n2)Nc2cccc(c2)OCC1 | 5.28 | < 5.00 | < 5.00 | 5.92 | < 5.00 | 5.96 | 
OCCN1CCN(c2ccc3cc2COCC=CCOCc2cccc(c2)-c2ccnc(n2)N3)CC1 | 6.80 | 5.60 | 5.51 | 7.08 | 5.43 | 7.15 | 150 µg/mL (≈ 308 µM)
O=C1CCN(CCOc2ccc3cc2COCC=CCOCc2cccc(c2)-c2ccnc(n2)N3)C1 (mixture of isomers) | 6.85 | 6.42 | 6.03 | 7.66 | 5.24 | 7.17 | 
COc1cc2cc(c1OCCN1CCCC1)COCC=CCOCc1cccc(c1)-c1ccnc(n1)N2 (mixture of isomers) | 6.77 |  | 5.77 | 7.44 | 5.47 | 8.22 | 154 µg/mL
Fc1cnc2nc1-c1cccc(c1)COCC=CCOCc1cc(ccc1OCCN1CCCC1)N2 (mixture of isomers) | 6.85 | 6.00 | 6.08 | 7.77 | 5.81 | 7.82 | 
Fc1cc2cc(c1)-c1ccnc(n1)Nc1ccc(OCCN3CCCC3)c(c1)COCC=CCOC2 (mixture of isomers) | 7.44 |  | 6.42 | 7.62 | 5.70 | 8.10 | 2.61 µg/mL
Fc1ccc2cc1COCC=CCOCc1cc(ccc1OCCN1CCCC1)Nc1nccc-2n1 (mixture of isomers) |  | 6.14 | 5.34 | 7.60 | 5.49 | 7.40 | 
